In paper PMC11825259 (Heliyon, 2024):

Target: urease (Canavalia ensiformis, UniProt P07374)
Assay: In vitro kinetic assay
Format: biochemical, jack bean
How it was run: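 Jack bean urease was run without and with several concentrations of the test compound, and the data were plotted as Lineweaver–Burk double-reciprocal plots. A secondary replot of Km against inhibitor concentration gave Ki. All data were in triplicate.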

Chain of urease (P07374 whole entry, looked up): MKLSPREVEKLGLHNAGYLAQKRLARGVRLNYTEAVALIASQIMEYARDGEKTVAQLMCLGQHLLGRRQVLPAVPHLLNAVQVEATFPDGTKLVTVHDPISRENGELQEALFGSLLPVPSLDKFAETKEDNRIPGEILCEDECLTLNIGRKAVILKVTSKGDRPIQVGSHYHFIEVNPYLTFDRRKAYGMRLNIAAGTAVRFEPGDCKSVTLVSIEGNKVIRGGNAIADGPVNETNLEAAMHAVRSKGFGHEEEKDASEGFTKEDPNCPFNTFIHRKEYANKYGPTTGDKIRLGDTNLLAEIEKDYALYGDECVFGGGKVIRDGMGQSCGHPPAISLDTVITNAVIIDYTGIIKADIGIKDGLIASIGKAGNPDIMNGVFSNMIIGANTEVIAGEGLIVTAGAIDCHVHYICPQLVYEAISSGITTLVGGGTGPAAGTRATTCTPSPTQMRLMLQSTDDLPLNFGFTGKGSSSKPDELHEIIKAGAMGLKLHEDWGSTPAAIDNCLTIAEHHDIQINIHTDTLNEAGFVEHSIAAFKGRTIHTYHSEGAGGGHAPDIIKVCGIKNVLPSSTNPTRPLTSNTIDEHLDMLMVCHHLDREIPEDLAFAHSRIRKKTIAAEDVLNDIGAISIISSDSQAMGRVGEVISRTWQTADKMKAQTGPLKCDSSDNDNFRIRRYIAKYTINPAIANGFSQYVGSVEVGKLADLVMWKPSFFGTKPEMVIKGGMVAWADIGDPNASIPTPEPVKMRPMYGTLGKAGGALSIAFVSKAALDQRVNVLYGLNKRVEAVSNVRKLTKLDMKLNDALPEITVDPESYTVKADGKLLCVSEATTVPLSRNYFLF

Cc1cc(OCC(=O)N/N=C/c2ccc(OCc3cn(Cc4ccccc4)nn3)cc2)c2c(C)cc(=O)oc2c1 [13a, (E)-N'-(4-((1-Benzyl-1H-1,2,3-triazol-4-yl)methoxy)benzylidene)-2-((4,7-dimethyl-2-oxo-2H-chromen-5-yl)oxy)acetohydrazide]
Ki: 1990 nM
type of urease inhibition (Lineweaver-Burk plot): uncompetitive inhibitor
